# Data: PMC4433875 (European journal of medicinal chemistry, 2015)
# Experiments:
# [1] = system: triple-negative human breast cancer cell line MDA-MB-468; experiment: XTT cell killing assay, MDA-MB-468; type: cell-based; settings: growth inhibition
# In short: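 MDA-MB-468 cells were grown in low-glucose DMEM with 10% FBS and 1% penicillin-streptomycin and plated one day before dosing. They received a four-day drug treatment, with the XTT proliferation kit read on day 6 after drug addition. Triplicate sets were compiled to give dose-dependent cytotoxicity.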
# [2] = system: most tested cancer cell lines; settings: read-out: IC50 values for most tested cancer cell lines; original IBR2; cited from earlier work
# RAD51 = target: T1, RAD51 (Homo sapiens, UniProt Q06609); experiment: Multimer formation assay; type: biochemical; settings: RAD51:IBR120 1:10 molar ratio, vs DMSO
# T1 sequence (Q06609 1-339): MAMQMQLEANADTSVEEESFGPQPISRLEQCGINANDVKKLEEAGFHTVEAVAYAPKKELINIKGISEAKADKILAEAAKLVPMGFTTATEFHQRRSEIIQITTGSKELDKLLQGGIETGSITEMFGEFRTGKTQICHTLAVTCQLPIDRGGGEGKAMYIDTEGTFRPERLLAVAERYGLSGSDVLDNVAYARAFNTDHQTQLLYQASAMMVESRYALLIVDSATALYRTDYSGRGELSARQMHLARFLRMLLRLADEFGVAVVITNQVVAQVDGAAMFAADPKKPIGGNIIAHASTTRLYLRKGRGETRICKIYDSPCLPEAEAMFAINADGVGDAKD
# In short: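 RAD51 (3.2 µg) was incubated with test compound (1:10 molar ratio) for 15 min at 37°C. Buffer was added (50mM triethanolamine-HCl pH7.5, 0.5mM Mg(OAc)2, 1mM DTT, 2mM ATP, 100 µg/ml BSA) and incubation continued 15 min. The mixture was run on a Superdex 200 gel filtration column equilibrated in the same buffer. Fractions were dot-blotted on PVDF and probed with anti-RAD51 mAb 14B4.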
# [3] = system: HeLa cells stably expressing DR-GFP; experiment: I-SceI inducible gene conversion; type: cell-based, human; settings: 10 or 20 µM, 24 hours, flow cytometry
# In short: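 HeLa cells carrying stably integrated DR-GFP, selected with 2 µg/mL puromycin, were transfected with the I-SceI expression vector pCBASce for 24 h to induce DSBs. Cells were then exposed to DMSO or 10 or 20 µM test compound for another 24 h, trypsinized and analysed by flow cytometry for the percentage of GFP-positive cells. Three independent experiments, means±SD.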
# [4] = system: panel of cancer cell lines; experiment: XTT assay, panel of cancer cell lines; type: cell-based, human
compound,measurement,setting,value
O=S(=O)(Cc1ccccc1)N1CC=Cc2ccccc2[C@H]1c1c[nH]c2ccccc12 [IBR116],change of activity on increasing the central ring size from six to seven,[1],almost complete loss of function
O=S(=O)(Cc1ccccc1)N1CC=Cc2ccccc2[C@@H]1c1c[nH]c2ccccc12 [IBR115],change of activity on increasing the central ring size from six to seven,[1],minimal change of activity
O=S(=O)(Cc1ccccc1)N1C=Cc2ccccc2C1c1c[nH]c2ccccc12 (centres unmarked) [IBR2],IC50,[2],12 to 20 µM
"O=S(=O)(Cc1ccccc1)N1CCc2ccccc2[C@@H]1c1n[nH]c2ccccc12 [IBR117, (R)-1-(1H-Indazol-3-yl)-2-phenylmethanesulfonyl-1,2,3,4-tetrahydro-isoquinoline]",fold increase in activity compared to parental compound IBR2,[1],1.6~2.4 fold
"O=S(=O)(Cc1ccccc1)N1Cc2ccccc2[C@@H]1c1c[nH]c2ccccc12 [IBR120, (R)-3-(2-(benzylsulfonyl)isoindolin-1-yl)-1H-indole]",RAD51 multimerization (gel filtration elution profile),RAD51,can inhibit RAD51 multimerization
same,HR frequency (GFP positive population),[3],significantly reduced
same,IC50,"[4]; Homo sapiens, read-out: IC50 values in most tested cancer cell lines",3 to 5 µM
same,difference between the IC50 values in normal and cancer cells,[4]; normal MCF10A vs cancer cell lines,Approximately 10 fold
